How the values were obtained:
[1] = system: cellular microtubules in A-10 cells; assay: Loss of cellular; type: cell-based, rat; conditions: for Effect on cellular microtubules (in words): concentrations as high as 10 or 40 µM
Method in brief: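 Rat aortic smooth muscle A-10 cells were exposed to DMSO vehicle or test compound for 18 h, fixed in cold methanol, and stained for β-tubulin by indirect immunofluorescence. […] It is reported as mean ±SD of 3–4 independent experiments.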

Water solubility = type: physicochemical
MDA-MB-435 cells = assay: Cell cycle distribution by flow cytometry; type: cell-based, human; conditions: 44.1 nM or 73.5 nM, 18 h
mitotic spindles = assay: Formation of aberrant mitotic spindles; type: cell-based; conditions: data not shown
[2] = system: purified porcine brain tubulin; assay: Preliminary study of inhibition of tubulin polymerization; type: biochemical; conditions: porcine brain tubulin 2.5 mg/mL, absorbance at 340 nm, 37 °C
Method in brief: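 Porcine brain tubulin (2.5 mg/mL) was incubated with test compound, colchicine or DMSO vehicle. Polymerization was followed turbidimetrically as absorbance at 340 nm at 37 °C.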

## COc1ccc(N(C)c2nc(NC(=O)C(C)(C)C)nc3[nH]c4ccccc4c23)cc1 [Compound 7, N-{4-[(4-Methoxyphenyl)(methyl)amino]-9H-pyrimido[4,5-b]indol-2-yl}-2,2-dimethylpropanamide]
[1]
  Effect on cellular microtubules (in words): inactive

## COc1ccc(N(C)c2nc(N)nc3[nH]c4ccccc4c23)cc1.Cl [Compound 6·HCl, 4-((4-Methoxyphenyl)(methyl)amino)-9H-pyrimido[4,5-b]indol-2-aminium chloride]
Water solubility
  Solubility in water: freely soluble in water

## COc1cc(Nc2nc(N)nc3[nH]c4ccccc4c23)cc(OC)c1OC [Compound 12, N^4-(3,4,5-Trimethoxyphenyl)-9H-pyrimido[4,5-b]indole-2,4-diamine]
[1]
  Effect on cellular microtubules (in words): inactive

## COc1ccc(N(C)c2nc(N)nc3[nH]c4ccccc4c23)cc1 [Compound 6, N^4-(4-Methoxyphenyl)-N^4-methyl-9H-pyrimido[4,5-b]indole-2,4-diamine]
MDA-MB-435 cells
  Effect on cell cycle distribution: accumulation of cells in the G2/M phase of the cell cycle
Mitotic spindles
  Effect on mitotic spindles: caused the formation of aberrant mitotic spindles
[2]
  Inhibition of tubulin assembly (initial study, in words): potent inhibitor of tubulin assembly
[1]; 500 nM 6, 18 h incubation
  Effect on interphase microtubule network (immunofluorescence): extensive loss of the interphase microtubule network
[1]
  Effect on cellular microtubules (in words): active

## COc1ccc(Nc2nc(N)nc3[nH]c4ccccc4c23)cc1 [Compound 4, N^4-(4-Methoxyphenyl)-9H-pyrimido[4,5-b]indole-2,4-diamine]
[1]
  Effect on cellular microtubules (in words): inactive

## CCN(c1ccc(OC)cc1)c1nc(N)nc2[nH]c3ccccc3c12 [Compound 14, N^4-Ethyl-N^4-(4-methoxyphenyl)-9H-pyrimido[4,5-b]indole-2,4-diamine]
Mitotic spindles
  Effect on mitotic spindles: caused the formation of aberrant mitotic spindles
[1]
  Effect on cellular microtubules (in words): active

## Cc1ccc(N(C)c2nc(N)nc3[nH]c4ccccc4c23)cc1 [Compound 13, N^4-Methyl-N^4-(4-methylphenyl)-9H-pyrimido[4,5-b]indole-2,4-diamine]
[1]
  Effect on cellular microtubules (in words): inactive

## CCOc1ccc(N(C)c2nc(N)nc3[nH]c4ccccc4c23)cc1 [Compound 15, N^4-(4-Ethoxyphenyl)-N^4-methyl-9H-pyrimido[4,5-b]indole-2,4-diamine]
Mitotic spindles
  Effect on mitotic spindles: caused the formation of aberrant mitotic spindles
[1]
  Effect on cellular microtubules (in words): active

## COc1cccc(N(C)c2nc(N)nc3[nH]c4ccccc4c23)c1 [Compound 10, N^4-(3-Methoxyphenyl)-N^4-methyl-9H-pyrimido[4,5-b]indole-2,4-diamine]
[1]
  Effect on cellular microtubules (in words): inactive

Reference: article PMC3572549 (Bioorganic & medicinal chemistry, 2012)
